In PMC6207247 (Clinical Pharmacology : Advances and Applications, 2018):
“Also recorded” adds a separate entry of the source.

Key:
[1] = patients with atrial fibrillation, population PK; cited from earlier work
[2] = Single-dose pharmacokinetics of apixaban in plasma and urine; format: in vivo, human; conditions: for dose proportionality of exposure: Japanese and Caucasian; for CL renal / half-life: male, human, oral; for CL renal: plasma and urine, renal clearance; for half-life: plasma
[3] = tested on: clotting time (mPT); assay: Modified prothrombin time; format: in vivo, human; conditions: 50 mg single dose, Japanese and Caucasian
[4] = Safety and tolerability assessment; format: in vivo, human; conditions: for bleeding time: same subject
In short: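 Subjects stayed in clinic ≥72 h per period and avoided alcohol, grapefruit, caffeine and fecal-occult-interfering foods up to Day 4. Safety was assessed by adverse-event review (MedDRA v8.1, by organ class, ethnic group and dose), vital signs, ECGs, physical exams, serum chemistry, liver function, blood counts, urinalysis, fecal occult blood and template-device bleeding time.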

[5] = tested on: clotting times and thrombin generation; assay: Time course of pharmacodynamic measures; format: in vivo, human
[6] = tested on: thrombin generation; assay: Ex vivo thrombin generation; format: in vivo, human; conditions: after apixaban administration, greatest change
In short: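 For thrombin generation, the same dosing design applied, with platelet-poor plasma (double centrifugation, 2,500 g, 4°C) sampled 3, 6, 12 and 24 h postdose. Thrombin over time came from cleavage of a slow-reacting fluorogenic substrate against a paired calibration sample. Lag time, time to peak, peak thrombin and endogenous thrombin potential were derived from the curve and summarised as % change from baseline by group, dose and time.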

[7] = tested on: clotting time (INR); assay: International normalized ratio; format: in vivo, human; conditions: 50 mg dose, Japanese and Caucasian
[8] = tested on: clotting time (aPTT); assay: Activated partial thromboplastin time; format: in vivo, human; conditions: 50 mg dose

SMILES: COc1ccc(-n2nc(C(N)=O)c3c2C(=O)N(c2ccc(N4CCCCC4=O)cc2)CC3)cc1 [apixaban, 1-(4-methoxyphenyl)-7-oxo-6-(4-(2-oxopiperidin-1-yl)phenyl)-4,5,6,7-tetrahydro-1H-pyrazolo[3,4-c]pyridine-3-carboxamide]
- apixaban clearance lower in Japanese patients compared to the overall population [1]: 15%
- higher exposure corresponding to the lower clearance in Japanese patients [1]: 18%
- AUC values lower in Japanese than in Caucasian subjects ([2]; 50 mg dose): 20%–22%
- dose proportionality of exposure ([2]; 2.5–10 mg dose range): increased the dose proportionally up to 10 mg; also recorded: increased in proportion to dose
- point estimates and 95% CIs for dose proportionality parameter b ([2]; Cmax and AUC, both Japanese and Caucasian subjects, 2.5–50 mg): < 1
- dose proportionality of exposure ([2]; across the 2.5–50 mg dose range): less than proportional to dose
- CL renal ([2]; Caucasian subjects, across doses): 13.3 mL/min
- CL renal ([2]; Japanese subjects, across doses): 18.3 mL/min
- half-life ([2]; mean T1/2 values across doses, Caucasian subjects, 2.5–50 mg): 8.9 to 16.1 h
- half-life ([2]; mean T1/2 values across doses, Japanese subjects, 2.5–50 mg): 6.1 to 8.5 h
- half-life ([2]; mean half-life, Caucasian subjects, across doses): ~13 h
- half-life ([2]; mean half-life, Japanese subjects, across doses): ~8 h
- mPT, mean maximum increase from baseline [3]: 226%–229%
- headache, number of subjects ([4]; Caucasian subjects who received apixaban): five
- subjects reporting AEs ([4]; Caucasian subjects who received apixaban (11)): 91.7%
- subjects reporting AEs ([4]; Japanese subjects who received apixaban (five)): 41.7%
- intensity of reported AEs ([4]; all reported AEs): mild or moderate
- safety and tolerability ([4]; ascending single oral doses 2.5–50 mg, Japanese and Caucasian healthy subjects): safe and well tolerated
- changes in vital signs or ECGs ([4]; either group): no clinically relevant changes
- bleeding time ([4]; 3.5 h after the 50 mg dose): 30 min
- bleeding time ([4]; by 12 h after the 50 mg dose): 9 min
- total number of AEs reported ([4]; subjects who received apixaban (12 Japanese, 12 Caucasian)): 32
- serious AEs or discontinuations due to AEs ([4]; whole study): no serious AEs or discontinuations due to AEs
- duration of pharmacodynamic effects ([5]; 25 and 50 mg dose panels): > 24 h
- time for which changes in TG parameters and mPT were evident ([5]; after apixaban administration): ≥ 12 h
- time until changes in pharmacodynamic measures were evident ([5]; after apixaban administration, Japanese and Caucasian): ≤ 30 min
- time to nearing baseline values of pharmacodynamic measures ([5]; doses ≤10 mg): 12 to 24 h
- time of peak values of pharmacodynamic measures ([5]; postdose): approximately 3 h
- ETP, decrease from baseline [6]: 49%
- LAG, increase from baseline (up to) [6]: approximately 178%
- PEAK, decrease from baseline [6]: 86%
- TTP, increase from baseline (up to) [6]: ~142%
- INR, increase from baseline [7]: 50%–64%
- aPTT, mean maximum increase from baseline [8]: ~ 25%
